Assay results: ChEMBL document CHEMBL4431329, “Peripherally Selective Cannabinoid 1 Receptor (CB1R) Agonists for the Treatment of Neuropathic Pain” (J Med Chem, 2016)
The source made the active and inactive calls.

Tests used:
Rattus norvegicus [1] = experiment: Antiallodynic activity in SNE-induced mechanical allodynia naive Sprague-Dawley rat model assessed as reversible […] in hindpaw ipsilateral withdrawal threshold at 0.3 mg/kg, ip preincubated for 3 hrs followed by SNE addition; type: functional, organism-based
Summary of the method: (§1)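 Male Sprague–Dawley rats received unilateral sciatic nerve entrapment. Testing began 8 days post-surgery at 3-day intervals, dosed ip in DMSO/Cremophor EL/saline. Hindpaw withdrawal threshold (g) was read with a digital von Frey meter, 4 readings per paw at 30 s spacing, averaged. Reads were taken 1 h before and 3, 6, 24 and 48 h after dosing; n = 8; blinded; one-way RM ANOVA.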

Rattus norvegicus [2] = experiment: Increase in SNE-induced hindpaw contralateral withdrawal threshold in naive Sprague-Dawley rat at 0.3 mg/kg, ip incubated for 3 hrs followed by SNE addition; type: organism-based; settings: in vivo; summary of the method: as §1
Rattus norvegicus [3] = experiment: Antiallodynic activity in SNE-induced mechanical allodynia naive Sprague-Dawley rat model assessed as […] in hindpaw ipsilateral withdrawal threshold at 3 mg/kg, po preincubated for 3 hrs followed by SNE addition; type: functional, organism-based
Summary of the method: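 SNE rats were dosed by oral gavage (drug in DMSO diluted in 20% sweetened condensed milk, 16 mL/kg). Ipsilateral/contralateral hindpaw withdrawal thresholds were measured by digital von Frey, 4 readings per paw averaged, before and at intervals after dosing. n = 8 rats; blinded; one-way RM ANOVA against predrug values.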

[4] = Cmax in naive naive Sprague-Dawley rat at 0.3 mg/kg, ip by LC/MS/MS analysis; type: ADME, organism-based; parameters: dose 0.3 mg/kg, route intraperitoneal; settings: in vivo
Summary of the method: (§2)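 Male Sprague–Dawley rats given a single ip injection (drug in 50/50 DMSO:Cremophor EL, diluted in sterile saline, 1.5 mL/kg). Tail-vein blood (~110 μL) drawn at intervals after brief restraint, centrifuged, plasma stored −20 °C. Quantified by LC-MS/MS against standard curves prepared in samples from untreated animals; n = 3 rats.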

[5] = AUC in naive Sprague-Dawley rat at 0.3 mg/kg, ip by LC/MS/MS analysis; type: ADME, organism-based; settings: in vivo; summary of the method: as §2
[6] = Half life in naive Sprague-Dawley rat at 0.3 mg/kg, ip by LC/MS/MS analysis; type: ADME, organism-based; settings: in vivo; summary of the method: as §2
[7] = Ratio of drug level in brain to plasma in naive Sprague-Dawley rat at 0.3 mg/kg, ip after 75 mins; type: ADME, organism-based; settings: read-out: BPR
Summary of the method: (§3)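 Samples taken from 3 rats ~75 min after ip dosing. CSF (100–150 μL) was taken from the cisterna magna under isoflurane. Brain was removed after pentobarbital anesthesia and cold-saline intracardiac perfusion. Plasma came from tail-vein blood. Drug was measured by LC-MS/MS against standard curves made in untreated-animal matrix, and the ratio was taken to plasma.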

[8] = Ratio of drug level in cerebrospinal fluid to plasma in naive Sprague-Dawley rat at 0.3 mg/kg, ip after 75 mins; type: ADME, organism-based, CSF/Plasma; summary of the method: as §3
Rattus norvegicus [9] = experiment: Analgesic activity in naive Sprague-Dawley rat assessed as increase in tail flick latency at 0.3 mg/kg, ip up to 48 hrs by tail-flick assay; type: functional, organism-based
Summary of the method: (§4)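 Naïve male Sprague–Dawley rats were dosed ip (DMSO/Cremophor EL/saline) or by gavage (DMSO in 20% condensed milk). Radiant heat was aimed 3 cm from the tail tip and latency timed by photocell. Baseline was set to ~5–7 s with a 25 s cutoff. Testing ran 1 h pre-dose and up to 48 h after. Peak effect was taken minus vehicle; n = 6–8; blinded.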

Rattus norvegicus [10] = experiment: Analgesic activity in naive Sprague-Dawley rat assessed as tail flick latency at 0.1 to 10 mg/kg administered through oral gavage up to 48 hrs by tail-flick assay; type: functional, organism-based; summary of the method: as §4
[11] = Toxicity in naive Sprague-Dawley rat assessed as motor incoordination at 0.3 mg/kg, ip after 2 to 48 hrs by rotarod test; type: organism-based; settings: in vivo
Summary of the method: (§5)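 Rats were trained 72 h earlier (3 sessions, 24 h apart) to stay ≥180 s on an accelerating rotarod (4–40 rev over 5 min). Time on rod was recorded to a 3 min cutoff, 1 h pre-dose and 2, 6, 24 and 48 h after ip or oral gavage dosing. Values are peak effect minus vehicle; n = 6–8; blinded.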

[12] = Toxicity in naive Sprague-Dawley rat assessed as immobility at 0.3 mg/kg, ip after 2 to 48 hrs by catalepsy ring test; type: organism-based; settings: in vivo
Summary of the method: (§6)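 In the ring immobility test, forepaws were placed on a 12 cm horizontal ring with hindpaws just touching the bench. Time to move off was recorded, 100 s cutoff. Testing was pre-dose and 2, 6, 24 and 48 h after ip or oral gavage dosing. Values are peak effect minus vehicle; n = 6–8; blinded.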

[13] = Toxicity in naive Sprague-Dawley rat assessed as hypothermia at 0.3 mg/kg, ip after 2 to 48 hrs by core temperature test; type: organism-based; settings: in vivo
Summary of the method: (§7)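 Naïve rats were acclimated to a restrainer (two 5-min sessions 20 min apart). Core temperature was taken before and 2, 6, 24 and 48 h after ip (DMSO/Cremophor EL/saline) or oral gavage (DMSO in 20% condensed milk) dosing. Dose-response points are mean peak effect minus vehicle; n = 6–8 rats; blinded.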

Rattus norvegicus [14] = experiment: Antiallodynic activity in SNE-induced mechanical allodynia naive Sprague-Dawley rat model assessed as decrease in hindpaw ipsilateral withdrawal threshold at 0.6 mg/kg, ip preincubated for 3 hrs followed by SNE addition in presence of SR141716; type: functional, organism-based
Summary of the method: (§8)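 SNE rats were given the test agonist ip alone, or 30 min after pretreatment with a selective CB1R or CB2R antagonist, with sessions at 3-day intervals. Ipsilateral hindpaw withdrawal threshold was measured by digital von Frey (4 readings per paw averaged). Tests were blinded.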

Rattus norvegicus [15] = experiment: Antiallodynic activity in SNE-induced mechanical allodynia naive Sprague-Dawley rat model assessed as decrease in hindpaw ipsilateral withdrawal threshold at 0.6 mg/kg, ip preincubated for 3 hrs followed by SNE addition in presence of SR144528; type: functional, organism-based; summary of the method: as §8
[16] = Toxicity in naive Sprague-Dawley rat assessed as motor incoordination at 10 mg/kg administered through oral gavage after 2 to 48 hrs by rotarod test; type: organism-based; settings: in vivo; summary of the method: as §5
[17] = Toxicity in naive Sprague-Dawley rat assessed as hypothermia at 10 mg/kg administered through oral gavage after 2 to 48 hrs by core temperature test; type: organism-based; settings: in vivo; summary of the method: as §7
[18] = Toxicity in naive Sprague-Dawley rat assessed as immobility at 10 mg/kg administered through oral gavage after 2 to 48 hrs by catalepsy ring test; type: organism-based; settings: in vivo; summary of the method: as §6
Rattus norvegicus [19] = experiment: Antiallodynic activity in SNE-induced mechanical allodynia naive Sprague-Dawley rat model assessed as decrease in hindpaw ipsilateral withdrawal threshold at 0.6 mg/kg, ip preincubated for 3 hrs followed by SNE addition in presence of rimonabant; type: functional, organism-based; summary of the method: as §8
Rattus norvegicus [20] = experiment: Antiallodynic activity in SNE-induced mechanical allodynia naive Sprague-Dawley rat model assessed as […] in hindpaw ipsilateral withdrawal threshold at 0.6 mg/kg, ip preincubated for 3 hrs followed by SNE addition in presence of tert-Butyl-4-[5-(4-Chlorophenyl)-1-(2,4-dichlorophenyl)-4- methyl-1H-pyrazole-3-amido]piperidine-1-carboxylate; type: functional, organism-based; summary of the method: as §8
Cannabinoid receptor 1 = Cannabinoid receptor 1 (Homo sapiens, UniProt P21554); experiment: Agonist activity at human CB1R expressed in CHO cells by Ca2+ flux assay; type: functional, cell-based
Chain of Cannabinoid receptor 1 (P21554 whole entry): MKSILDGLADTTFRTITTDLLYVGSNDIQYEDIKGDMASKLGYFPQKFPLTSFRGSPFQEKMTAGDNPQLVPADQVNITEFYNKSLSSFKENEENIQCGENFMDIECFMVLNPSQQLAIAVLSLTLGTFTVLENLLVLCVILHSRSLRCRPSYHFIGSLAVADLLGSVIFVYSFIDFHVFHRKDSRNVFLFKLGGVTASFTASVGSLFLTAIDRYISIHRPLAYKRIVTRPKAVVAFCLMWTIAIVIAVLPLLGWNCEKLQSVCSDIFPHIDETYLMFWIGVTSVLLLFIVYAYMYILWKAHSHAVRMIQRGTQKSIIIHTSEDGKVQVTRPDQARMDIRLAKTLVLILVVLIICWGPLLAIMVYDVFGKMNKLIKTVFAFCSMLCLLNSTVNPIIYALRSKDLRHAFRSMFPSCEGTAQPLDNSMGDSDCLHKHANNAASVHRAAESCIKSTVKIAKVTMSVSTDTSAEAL
Summary of the method: (§9)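 CHO cells stably co-expressing human CB1 or CB2 with Gαq16 were seeded at 40000/well and grown 24 h at 37 °C. They were loaded 1 h at 37 °C with Fluo-4 AM (2 μM final) in HBSS/20 mM HEPES/1% BSA/probenecid. Agonist was added after ~17 s baseline, and fluorescence (ex 488/em 525) was read each 1 s for 60 s. Runs were done 3–6 times; mean ± SEM.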

Cannabinoid receptor 2 = Cannabinoid receptor 2 (Homo sapiens, UniProt P34972); experiment: Agonist activity at human CB2R expressed in CHO cells by Ca2+ flux assay; type: functional, cell-based; summary of the method: as §9
Chain of Cannabinoid receptor 2 (P34972 whole entry): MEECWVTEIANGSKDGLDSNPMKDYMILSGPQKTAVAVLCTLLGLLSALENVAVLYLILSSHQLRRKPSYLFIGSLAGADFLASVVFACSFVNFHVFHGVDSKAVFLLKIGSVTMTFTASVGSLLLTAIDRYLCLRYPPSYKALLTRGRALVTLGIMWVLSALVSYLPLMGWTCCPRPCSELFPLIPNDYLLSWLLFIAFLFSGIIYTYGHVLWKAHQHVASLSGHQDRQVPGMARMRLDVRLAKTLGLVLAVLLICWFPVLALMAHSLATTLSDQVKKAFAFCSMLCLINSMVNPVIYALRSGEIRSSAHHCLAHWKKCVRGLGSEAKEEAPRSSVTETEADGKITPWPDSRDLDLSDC

[21] = Metabolic stability in Sprague-Dawley rat plasma assessed as compound remaining at 10 uM measured at 1 hr by LC/MS analysis; type: ADME, cell-free
Summary of the method: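 Compound (10 μM final, from 1 mM ethanol stock) was incubated in male Sprague–Dawley rat plasma at 37 °C. Aliquots taken at 0, 30 and 60 min were extracted with 3 volumes methanol and centrifuged. Supernatants were analysed by LC/MS.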

[22] = Metabolic stability in Sprague-Dawley rat liver S9 fraction assessed as compound remaining at 10 uM measured at 1 hr by LC/MS analysis; type: ADME, subcellular; settings: s9, 1 h
Summary of the method: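 Compound (10 μM final, from 1 mM ethanol stock) was incubated at 37 °C in male Sprague–Dawley rat liver S9 (1 mg protein/mL). The mix held an NADPH-regenerating system (1 mM NADP, 5 mM glucose 6-phosphate, 1 U/mL G6PDH) in 50 mM KPO4 pH 7.4 with 3 mM MgCl2, preincubated 5 min. Samples at 0–120 min were methanol-extracted and analysed by LC/MS.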

SMILES: CCCc1ccc(/C=C2\C=C(CCN3CCOCC3)c3ccccc32)c2ccccc12
- Activity (Rattus norvegicus [1]): Active
- Activity (Rattus norvegicus [2]): Toxic
- Activity (Rattus norvegicus [3]): Active
- Cmax [4]: 11.9 ng/mL
- AUC [5]: 112 ng·h/mL
- half-life [6]: 7.2 h
- Kp at 1.25 h [7]: 0.182
- Kp at 1.25 h [8]: 0.001
- Activity (Rattus norvegicus [9]): Active
- Activity (Rattus norvegicus [10]): Active
- Activity [11]: Non-Toxic
- Activity [12]: Non-Toxic
- Activity [13]: Non-Toxic
- Activity (Rattus norvegicus [14]): inactive
- Activity (Rattus norvegicus [15]): Active
- Activity [16]: Non-Toxic
- Activity [17]: Non-Toxic
- Activity [18]: Non-Toxic
- Activity (Rattus norvegicus [19]): inactive
- Activity (Rattus norvegicus [20]): inactive
- EC50 (Cannabinoid receptor 1): 182 nM
- Emax (Cannabinoid receptor 1): 108%
- EC50 (Cannabinoid receptor 2): 94 nM
- Emax (Cannabinoid receptor 2): 69%
- Stability [21]: 92%
- Stability [22]: 37%
